Assay [1] deals with T1, SaSDH (Staphylococcus aureus shikimate dehydrogenase) (Staphylococcus aureus, UniProt Q5HFG5).
T1 sequence (Q5HFG5 1-268): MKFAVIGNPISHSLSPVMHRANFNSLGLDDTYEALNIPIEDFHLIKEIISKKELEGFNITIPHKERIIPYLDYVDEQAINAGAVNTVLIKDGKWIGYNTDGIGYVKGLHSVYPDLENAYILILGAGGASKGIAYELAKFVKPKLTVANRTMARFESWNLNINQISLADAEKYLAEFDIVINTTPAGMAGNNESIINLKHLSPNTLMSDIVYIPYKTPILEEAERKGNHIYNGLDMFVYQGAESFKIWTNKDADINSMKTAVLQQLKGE
Kind of assay: SaSDH enzyme inhibition. The following applies: for IC50: 1 mM SHK, 1.54 ng SaSDH, pH 9.0, 37 °C, 30 min; for Mode of inhibition: with respect to SHK. The assay is classed as biochemical.

Assay [2] addresses T2, SaSDH (Staphylococcus aureus, UniProt Q5HFG5).
T2 sequence (Q5HFG5 1-268): T1 sequence (Q5HFG5 1-268)
Description: SaSDH enzyme activity and kinetic parameters for substrates. The assay is classed as biochemical. As to conditions: substrate varied, co-substrate at saturation, pH 9.0, 37 °C. The gist of the method: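 His-tagged SaSDH (pET-28a(+), E. coli BL21(DE3)pLysS, IPTG induction, Ni-NTA purified). Reverse reaction: NADP+-dependent SHK oxidation, 1.54 ng enzyme, 100 mM Tris-HCl pH 9.0, 37 °C, enzyme-started; A340 every minute for 60 min.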

Assay [3] concerns S. aureus. Description: S. aureus susceptibility, micro-broth two-fold serial dilution. The format is cell-based, Staphylococcus aureus.
In assay [4] the test system is S. aureus. Description: Growth / time-kill curves. The format is cell-based, Staphylococcus aureus. As to conditions: inhibitor at MIC: 50 μg/mL (-)-gallocatechin gallate, 250 μg/mL rhodiosin.
For assay [5], the system named is S. aureus. Description: Scanning electron microscopy of bacterial morphology. The format is cell-based, Staphylococcus aureus. As to conditions: MIC and 1/2 MIC, 1.5 h.
The subject of assay [6] is S. aureus. Description: Cell membrane integrity, Calcein AM/PI staining. The format is cell-based, Staphylococcus aureus. The following applies: MIC, 37 °C, 3 h.
Assay [7] addresses T2, SaSDH. Kind of assay: Isothermal titration calorimetry. The assay is classed as binding. The following applies: ITC, 100 mM Tris-HCl pH 9.0, 25 °C.

Entries after “also recorded” stand apart in the source; their conditions may differ.

What is called IC50 is the concentration that gives 50% inhibition. In assay [1] (1 mM NADP), `CC=C1[C@H](O[C@@H]2O[C@H](CO)[C@@H](O)[C@H](O)[C@H]2O)OC=C(C(=O)OC)[C@H]1CC(=O)OC[C@H]1O[C@@H](OCCc2ccc(O)cc2)[C@H](O)[C@@H](O)[C@@H]1O` (stereo in doubt) [Specneuzhenide] displayed an IC50 of less than 100 µM.
Broadly, the Km is the substrate concentration at which the rate is half of its maximum. Consider `O=C(O)C1=C[C@@H](O)[C@@H](O)[C@H](O)C1` [SHK, shikimate], for which, in assay [2], the Km stood at 46.1 µM and the Vmax is 3.362 mM/min/µg.
Regarding Rhodiosin, the Mode of inhibition entry was “competitive inhibition” in assay [1] (Lineweaver-Burke plots) and “competitive inhibitor” in assay [1] (Lineweaver-Burke plots, listed as rhodiosin). The “Antibacterial activity (in words)” value in assay [3] is reported as “antibacterial activities”. Further, in assay [4], the “Effect on S. aureus growth (time-kill curves)” value is given as “completely inhibited S.aureus growth”. In addition, in assay [5], the “Bacterial morphology by SEM” value is “cell disintegration, cell surface fracturing and wrinkling”. In addition, in assay [6], the “Cell membrane integrity (PI-labeled bacteria)” value is “cell membrane destruction”.
The term Ki denotes the dissociation constant of the complex between target and ligand, obtained from inhibition or displacement. Usually Kd stands for the concentration at which binding is half-saturated. The low end stands for a tighter complex, the high end for a looser complex. `O=C(O[C@@H]1Cc2c(O)cc(O)cc2O[C@H]1c1cc(O)c(O)c(O)c1)c1cc(O)c(O)c(O)c1` [(-)-Gallocatechin gallate] gave an IC50 in assay [1] (1 mM NADP) of less than 100 µM. In assay [1] (Lineweaver-Burke plots, SHK varied 0.25-4 mM), this molecule showed a Ki of 2.47 µM. The Mode of inhibition entry in assay [1] (Lineweaver-Burke plots) was “uncompetitive inhibition; also recorded: uncompetitive inhibitor”. Also, the “Antibacterial activity (in words)” value in assay [3] is “antibacterial activities”. Moreover, the “Effect on S. aureus growth (time-kill curves)” value in assay [4] is listed as “slow bacterial growth”. Moreover, the “Bacterial morphology by SEM” value in assay [5] is “cell disintegration, cell surface fracturing and wrinkling”. In addition, in assay [6], the “Cell membrane integrity (PI-labeled bacteria)” value is recorded as “cell membrane destruction”. Moreover, the Kd in assay [7] is 44.6 µM.
In assay [1] (1 mM NADP), `COc1ccc([C@@H]2CC(=O)c3c(O)cc(O[C@@H]4O[C@H](CO[C@@H]5O[C@@H](C)[C@H](O)[C@@H](O)[C@H]5O)[C@@H](O)[C@H](O)[C@H]4O)cc3O2)cc1O` [Hesperidin] came in with an IC50 of less than 100 µM.
For `O=C(OC[C@H]1O[C@@H](OC(=O)c2cc(O)c(O)c(O)c2)[C@H](OC(=O)c2cc(O)c(O)c(O)c2)[C@@H](OC(=O)c2cc(O)c(O)c(O)c2)[C@@H]1OC(=O)c1cc(O)c(O)c(O)c1)c1cc(O)c(O)c(O)c1` [Pentagalloylglucose], the IC50 in assay [1] (IC50, 1 mM NADP) was less than 100 µM. Also, the “Antibacterial activity (in words)” value in assay [3] is on record as “antibacterial activities”.
On to `C[C@@H]1O[C@@H](OC[C@H]2O[C@@H](Oc3c(-c4ccc(OCCO)c(OCCO)c4)oc4cc(OCCO)cc(O)c4c3=O)[C@H](O)[C@@H](O)[C@@H]2O)[C@H](O)[C@H](O)[C@H]1O` [Troxerutin, reference compound], for which, in assay [1] (IC50, 1 mM NADP), the IC50 was less than 100 µM.
For the molecule `NC(=O)c1ccc[n+]([C@@H]2O[C@H](COP(=O)([O-])OP(=O)(O)OC[C@H]3O[C@@H](n4cnc5c(N)ncnc54)[C@H](OP(=O)(O)O)[C@@H]3O)[C@@H](O)[C@H]2O)c1` [NADP^+], in assay [2], the Km is 98.2 µM and the Vmax was 3.785 mM/min/µg.
